Screening results as filed in PubChem BioAssay.
CYP2C19 inh – human CYP2C19 inhibition | inhibition, % at 5 µM | CYP2C19 Supersomes, luciferin-H EGE luminescence, 30 min | P33261 | 96,000 tested, 21% active | AID 778;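 active = CYP2C19 inhibition above a set limit at 5 µM in the primary screen, cut at about 50% in these data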
CYP2C9 act – CYP2C9 (human) activation. recombinant CYP2C9, luciferin-H conversion, luminescence; hits give high values; factor 1 = untreated enzyme, 0 = blocked. activation factor at 5 µM. 96,000 tested, 1.4% active. AID 1024;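 active = activation factor of 2 or more for CYP2C9 at a 5 µM dose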
Rev-RRE block – HIV Rev-RRE protein-RNA interaction inhibition; P05866; Rev peptide-RRE RNA binding, FRET; 97,000 tested, 0.79% active; inhibition, % at 8 µM;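 active = inhibition above the screen-wide mean plus 3 SD, cut at about 35% in these data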
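Test system – labelled RRE RNA duplex and labelled Rev peptide · Reagent – labelled Rev peptide · Doses – one concentration, 8 µM nominal · Incubation – 5 + 15 min at 25 °C · Signal – FRET fluorescence readout · Read-out basis – % inhibition of FRET ratio versus controls · Control set – DMSO wells as 0% and neomycin B wells as 100% inhibition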
Cav32 inh – inhibitors of human Cav3.2 T-type calcium channel. Cav3.2-expressing cells, Fluo-4 calcium fluorescence FDSS; hits give low values. B-score at 10 µM. 100,000 tested, 4% active. AID 449739;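 active = single-dose well whose peak fluorescence ratio is a statistical outlier from its plate by either plate-standardised score or position-corrected B-score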
CYP2C9 inhib – human CYP2C9 inhibition | P11712 | CYP2C9 Supersomes, luciferin-H conversion, luminescence | inhibition, % at 5 µM | 96,000 tested, 20% active;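 active = blocking of liver enzyme CYP2C9 beyond about 50% at 5 µM, limit read from the data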
CYP2C19 act – activators of human cytochrome P450 2C19 | P33261 | recombinant CYP2C19, luciferin-H EGE luminescence; hits give high values; 0 = fully inhibited enzyme, 1 = untreated enzyme | activation factor at 5 µM | 96,000 tested, under 10 active | AID 1025;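 active = activation factor of at least 2 at 5 µM in the primary screen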
Hits are given with their value; – = inactive; · = no result given. This is a sample that favours compounds with a hit; in the whole collection about 27% have one here.

SMILES | CYP2C19 inh | CYP2C9 act | Rev-RRE block | Cav32 inh | CYP2C9 inhib | CYP2C19 act
O=C1C(c2ccccc2)SC(=Nc2ccccc2)N1S(=O)(=O)c1ccccc1 (stereo unspecified) | – | – | – | – | – | –
CCc1ccc(NC(=O)c2noc3c2CCc2ccccc2-3)cc1 | – | 2.1 | – | – | – | –
COc1ccc(CNC(=O)C(=O)NCC2OCCN2S(=O)(=O)c2ccc3c(c2)OCCO3)cc1 (stereo unspecified) | · | · | · | – | · | ·
Cc1ccc(NC(=O)c2noc3c2CCc2ccccc2-3)cc1 | – | – | – | – | – | –
O=C(CCSc1nc(-c2ccco2)cc(C(F)(F)F)n1)NCC1CCCO1 (stereo unspecified) | 66.7 | – | – | – | – | –
C=CCN1C(=O)CSc2ccc(C(=O)OCC)cc21 | – | – | – | – | – | –
CCOc1ccc(C(=O)CCc2nc3ccccc3s2)cc1 | 56 | – | – | – | 91 | –
CCCCNC(=O)CS(=O)Cc1nc(-c2cccc(Cl)c2)oc1C (stereo unspecified) | – | – | – | – | 62 | –
COc1cc(-c2nc3cnccn3c2Nc2ccccc2)ccc1O | – | – | – | – | 51.2 | –
O=C(CCn1cccc1)Nc1cc(F)ccc1F | – | – | – | – | – | –
COc1ccc(COC(=O)Nc2cc3c(C(F)(F)F)nn(C)c3s2)cc1 | – | – | – | – | – | –
Cn1c(SCC(=O)NCC2CCCO2)nc2c([nH]c3ccccc32)c1=O (stereo unspecified) | · | · | – | – | · | ·
CCn1nnnc1SCC(=O)c1cc(OC)ccc1OC | 93.1 | – | · | – | – | –
C=CCn1c(Cc2c[nH]c3ccccc23)n[nH]c1=S | 62 | – | – | – | – | –
CCOC(=O)c1c(C)n(C)c2ccc(OCC(O)Cn3nc(C)cc3C)cc12 (stereo unspecified) | 78 | – | – | – | 74 | –
O=C(Cn1cnc2c(nnn2Cc2ccc(F)cc2)c1=O)NCC1CCCO1 (stereo unspecified) | · | · | – | – | · | ·
CCOCCCNC(=O)C(c1ccc(C)cc1)N(Cc1ccc2c(c1)OCO2)C(=O)c1cnccn1 (stereo unspecified) | – | – | – | – | – | –
Cn1c(CC(=O)Nc2ccc(Cl)c(Cl)c2)nnc1SCC(=O)Nc1nccs1 | – | – | – | – | – | –
CCOc1cc(S(=O)(=O)NCc2ccc3c(c2)OCO3)c(C)cc1C | 85.6 | – | – | -6.22 | 91.1 | –
Fc1ccc2c(c1)C(c1ccncc1)=NNC(c1ccc(Cl)cc1)=N2 | · | · | – | – | · | ·
CCOC(=O)C1=C(NC(=S)NC(=O)c2ccccc2)c2ccccc2CC1C(C)C (stereo unspecified) | – | – | – | – | 77 | –
Cn1c(=O)c2c(nc(SCc3ccccn3)n2C)n(C)c1=O | – | – | · | · | – | –
CCCCCOC(=O)C1=C(C)Nc2ncnn2C1c1cccs1 (stereo unspecified) | 78 | – | – | – | – | –
O=C([C@@H]1CC=C[C@@H]2CCN(C3CC3)C(=O)[C@@H]21)N1CCN(c2ccccc2)CC1 | · | · | · | – | · | ·
O=C(c1ccccc1)N1CCN(c2ccc(NCc3ccc4c(c3)OCO4)cc2)CC1 | – | – | – | – | 68 | –
SMILES | CYP2C19 inh | CYP2C9 act | Rev-RRE block | Cav32 inh | CYP2C9 inhib | CYP2C19 act
Cn1nc(C(F)(F)F)c2cc(NC(=O)OCc3ccc(C(C)(C)C)cc3)sc21 | – | – | – | – | 52 | –
CC1=C(C(=O)OCc2ccccc2)C(c2ccccc2OS(=O)(=O)c2ccc(C)cc2)NC(=O)N1CCCC(=O)O (stereo unspecified) | · | · | · | – | · | ·
CCOC(=O)COc1ncn(-c2ccccc2)n1 | – | – | – | – | – | –
CSc1ccccc1NC(=O)CSc1nnnn1-c1ccccc1SC | – | 3.1 | – | – | – | –
Cc1csc(NC(=O)c2c(O)c3c(n(CC(C)C)c2=O)CCCC3)n1 | – | – | – | – | 51 | –
COc1ccc(NC(=O)CNS(=O)(=O)c2cccs2)c(OC)c1 | 57 | – | – | – | – | –
CCC(C)OC(=O)C1=C(C)NC(=O)NC1c1ccc(F)cc1 (stereo unspecified) | 95 | – | – | – | – | –
CCCCN(CC)S(=O)(=O)c1ccc(C(=O)Nc2nnc(-c3cccs3)o2)cc1 | – | – | – | -4.8 | – | –
CCOC(=O)c1sc(NC(=O)CSc2nncs2)c(C(=O)OCC)c1C | – | – | – | – | – | –
COc1ccc(CNC(=O)CCn2c(=O)oc3ccccc32)cc1 | – | – | – | – | – | –
CN(C)Cc1nc2c([nH]1)c(=O)n(C)c(=O)n2C | 51 | – | – | – | – | –
O=C(CSc1ncnc2c1oc1ccccc12)Nc1cccc(Cl)c1 | – | – | – | – | 60 | –
Cc1cc(C)nc(Sc2ncnc3sc4c(c23)CCC4)n1 | · | · | – | – | · | ·
COc1cc(CNCC(C)C)cc(Br)c1OCC(=O)Nc1ccccc1 | · | · | – | – | · | ·
CCC(=O)N1CCN=C1SCc1ccccc1Cl | 70 | – | – | – | – | –
CN(C)CCCN1C(=O)C(O)=C(C(=O)c2cc3ccccc3o2)C1c1ccccc1 (stereo unspecified) | – | – | – | · | – | –
Cc1ccc2c(c1)c1c(n2CC(O)CNC2CCCCC2)CCCC1 (stereo unspecified) | · | · | · | – | · | ·
O=c1ccn(-c2cccc(C(F)(F)F)c2)nc1-c1ccn(-c2ccccc2)n1 | – | – | – | -5.69 | 80.2 | –
COCCN(C(=O)c1ccco1)C(C(=O)NC1CCCC1)c1cccs1 (stereo unspecified) | · | · | – | – | · | ·
COc1ccc(C(=O)Cn2c(Br)nc3c2c(=O)n(C)c(=O)n3C)cc1OC | – | – | – | – | – | –
COc1ccc(CCn2c(C)c(C(C)=O)c3cc(OC(=O)c4ccco4)ccc32)cc1OC | 83.4 | – | – | – | 87.2 | –
COc1ccc(CCNS(=O)(=O)c2ccc3c(c2)oc(=O)n3C)cc1OC | · | · | · | – | · | ·
O=C(NCc1ccc2c(c1)OCO2)c1cccnc1 | 59 | – | – | – | – | –
N#CC1=C(SCc2ccccc2)NC(=O)CC1c1cccc(O)c1 (stereo unspecified) | 78 | – | – | – | 62 | –
COc1ccc(C2c3c(ncn(CCN4CCOCC4)c3=N)Oc3ccc4ccccc4c32)cc1 (stereo unspecified) | 50 | – | – | – | 56 | –
Cc1cc(-c2n[nH]c(=S)o2)c(C)n1-c1ccccc1 | – | – | – | – | – | –
CCOC(=O)C(NC(=O)c1ccccc1)(Nc1nnc(C)s1)C(F)(F)F (stereo unspecified) | · | · | – | – | · | ·
